Measurements taken from ChEMBL document CHEMBL1141228, “Conformationally constrained CCK4 analogues incorporating IBTM and BTD beta-turn mimetics” (J Med Chem, 2005).

Columns and labels:
[1] = molecular target: T1, Gastrin/cholecystokinin type B receptor (Rattus norvegicus, UniProt P30553); test: Displacement of [3H]propionylCCK8 from rat cerebral cortex CCK2; type: tissue-based
T1 sequence (P30553 whole entry): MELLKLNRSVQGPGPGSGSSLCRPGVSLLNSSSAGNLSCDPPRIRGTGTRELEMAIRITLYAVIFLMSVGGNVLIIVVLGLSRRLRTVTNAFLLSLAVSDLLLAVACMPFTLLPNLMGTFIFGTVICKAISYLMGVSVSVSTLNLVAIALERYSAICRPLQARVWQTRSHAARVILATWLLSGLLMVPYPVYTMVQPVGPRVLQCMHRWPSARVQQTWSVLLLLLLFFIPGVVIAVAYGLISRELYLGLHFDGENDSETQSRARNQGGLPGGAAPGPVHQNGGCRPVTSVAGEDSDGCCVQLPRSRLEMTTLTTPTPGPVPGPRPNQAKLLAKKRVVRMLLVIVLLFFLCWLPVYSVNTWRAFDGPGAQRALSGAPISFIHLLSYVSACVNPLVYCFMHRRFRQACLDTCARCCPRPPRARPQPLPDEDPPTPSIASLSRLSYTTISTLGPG
Outline: (§1)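 Binding run on rat tissue homogenates: pancreas for CCK1, cerebral cortex for CCK2. Seven concentrations of test compound, each in duplicate. Values are means or mean ± SEM of at least three experiments.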

Cholecystokinin receptor = molecular target: T2, Cholecystokinin receptor (Rattus norvegicus, UniProt P30551+P30553); test: Antagonizing activity of CCK8 induced amylase secretion from rat pancreatic acini
T2 sequence (P30551 whole entry): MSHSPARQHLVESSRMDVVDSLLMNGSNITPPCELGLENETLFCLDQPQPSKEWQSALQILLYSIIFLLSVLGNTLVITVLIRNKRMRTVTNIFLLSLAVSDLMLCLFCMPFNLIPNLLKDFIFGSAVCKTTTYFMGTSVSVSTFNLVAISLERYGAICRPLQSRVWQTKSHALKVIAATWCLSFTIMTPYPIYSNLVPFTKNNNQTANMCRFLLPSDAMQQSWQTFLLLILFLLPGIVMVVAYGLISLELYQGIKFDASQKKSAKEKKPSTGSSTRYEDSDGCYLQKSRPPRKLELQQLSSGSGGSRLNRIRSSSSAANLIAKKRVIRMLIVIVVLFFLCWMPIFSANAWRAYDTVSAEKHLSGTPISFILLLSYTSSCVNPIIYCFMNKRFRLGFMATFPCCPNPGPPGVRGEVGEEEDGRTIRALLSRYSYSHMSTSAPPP
T2 sequence (P30553 whole entry): T1 sequence (P30553 whole entry)
Outline: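 Rat pancreas digested with collagenase (70 U/mL) in three 10-min incubations at 37 °C under O2 to give dispersed acini. Acini incubated 30 min at 37 °C under pure O2 with agitation, 0.1 nM CCK8 as stimulus, test compound at increasing concentrations. Amylase measured by kit; release expressed as percent of acinar amylase; percent inhibition computed against vehicle control; IC50 derived.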

[2] = molecular target: T3, Cholecystokinin receptor type A (Rattus norvegicus, UniProt P30551); test: Displacement of [3H]propionylCCK8 from rat pancreatic CCK1; outline: as §1
T3 sequence (P30551 whole entry): T2 sequence (P30551 whole entry)

| SMILES | IC50 [1] | IC50 (Cholecystokinin receptor) | IC50 [2] |
| --- | --- | --- | --- |
| O=C(N[C@H]1C[C@@H]2c3[nH]c4ccccc4c3C[C@@H](C(=O)N[C@@H](Cc3ccccc3)C(=O)O)N2C1=O)OCc1ccccc1 | > 10000 nM | – | – |
| CC(C)(C)OC(=O)N[C@@H](Cc1c[nH]c2ccccc12)C(=O)N[C@H]1CC[C@@H]2SC[C@@H](C(=O)N[C@@H](Cc3ccccc3)C(N)=O)N2C1=O | > 10000 nM | – | > 1000 nM |
| CC(C)(C)OC(=O)N[C@@H](Cc1c[nH]c2ccccc12)C(=O)N[C@H]1CC[C@@H]2SC[C@@H](C(=O)N[C@H](Cc3ccccc3)C(N)=O)N2C1=O | > 10000 nM | – | > 1000 nM |
| CC(C)(C)OC(=O)N[C@@H](Cc1c[nH]c2ccccc12)C(=O)N[C@@H]1C[C@H]2c3[nH]c4ccccc4c3C[C@H](C(=O)N[C@H](Cc3ccccc3)C(N)=O)N2C1=O | > 10000 nM | – | > 1000 nM |
| COC(=O)[C@@H](Cc1ccccc1)NC(=O)[C@@H]1Cc2c([nH]c3ccccc23)[C@H]2C[C@H](NC(=O)[C@@H](Cc3c[nH]c4ccccc34)NC(=O)OC(C)(C)C)C(=O)N21 | > 10000 nM | – | > 10000 nM |
| CC(C)(C)OC(=O)N[C@@H](Cc1c[nH]c2ccccc12)C(=O)N[C@@H]1C[C@H]2c3[nH]c4ccccc4c3C[C@H](C(=O)N[C@@H](Cc3ccccc3)C(N)=O)N2C1=O | > 10000 nM | 130 nM | 54.9 nM |
| CC(C)(C)OC(=O)N[C@H](Cc1c[nH]c2ccccc12)C(=O)N[C@@H]1C[C@H]2c3[nH]c4ccccc4c3C[C@H](C(=O)N[C@H](Cc3ccccc3)C(N)=O)N2C1=O | > 10000 nM | – | 582 nM |
| CC(C)(C)OC(=O)N[C@H](Cc1c[nH]c2ccccc12)C(=O)N[C@H]1CC[C@@H]2SC[C@@H](C(=O)N[C@H](Cc3ccccc3)C(N)=O)N2C1=O | > 10000 nM | – | > 1000 nM |
| COC(=O)[C@H](Cc1ccccc1)NC(=O)[C@@H]1Cc2c([nH]c3ccccc23)[C@H]2C[C@H](NC(=O)[C@H](Cc3c[nH]c4ccccc34)NC(=O)OC(C)(C)C)C(=O)N21 | > 10000 nM | – | > 10000 nM |
| CC(C)(C)OC(=O)N[C@@H](Cc1c[nH]c2ccccc12)C(=O)N[C@H]1C[C@@H]2c3[nH]c4ccccc4c3C[C@@H](C(=O)N[C@@H](Cc3ccccc3)C(N)=O)N2C1=O | > 10000 nM | – | 625 nM |
| CSCC[C@H](NC(=O)[C@H](Cc1c[nH]c2ccccc12)NC(=O)OC(C)(C)C)C(=O)N[C@@H](CC(=O)O)C(=O)N[C@@H](Cc1ccccc1)C(N)=O | – | – | 1800 nM |

The remaining lines, values ahead:

| IC50 [1] | IC50 (Cholecystokinin receptor) | IC50 [2] | SMILES |
| --- | --- | --- | --- |
| > 10000 nM | 829 nM | 25.9 nM | CC(C)(C)OC(=O)N[C@H](Cc1c[nH]c2ccccc12)C(=O)N[C@@H]1C[C@H]2c3[nH]c4ccccc4c3C[C@H](C(=O)N[C@@H](Cc3ccccc3)C(N)=O)N2C1=O |
| > 10000 nM | – | > 1000 nM | CC(C)(C)OC(=O)N[C@H](Cc1c[nH]c2ccccc12)C(=O)N[C@H]1CC[C@@H]2SC[C@@H](C(=O)N[C@@H](Cc3ccccc3)C(N)=O)N2C1=O |
| > 10000 nM | – | 817 nM | CC(C)(C)OC(=O)N[C@H](Cc1c[nH]c2ccccc12)C(=O)N[C@H]1C[C@@H]2c3[nH]c4ccccc4c3C[C@@H](C(=O)N[C@@H](Cc3ccccc3)C(N)=O)N2C1=O |
| 524 nM | – | > 1000 nM | CC(C)(C)OC(=O)N[C@@H](Cc1c[nH]c2ccccc12)C(=O)N[C@H]1C[C@@H]2c3[nH]c4ccccc4c3C[C@@H](C(=O)N[C@H](Cc3ccccc3)C(N)=O)N2C1=O |
| 938 nM | – | > 1000 nM | CC(C)(C)OC(=O)N[C@H](Cc1c[nH]c2ccccc12)C(=O)N[C@H]1C[C@@H]2c3[nH]c4ccccc4c3C[C@@H](C(=O)N[C@H](Cc3ccccc3)C(N)=O)N2C1=O |
